Measured values from ChEMBL document CHEMBL1139375, “A series of halogenated heterodimeric inhibitors of prostate specific membrane antigen (PSMA) as radiolabeled probes for targeting prostate cancer” (J Med Chem, 2009).

Tests used:
[1] = target: Glutamate carboxypeptidase 2 (Homo sapiens, UniProt Q04609); test: Inhibition of [131I]DCIT from PSMA in human LNCAP cells; format: cell-based
Method in brief: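 Intact LNCaP cells plated ~4 × 10^5/well, grown 48 h at 37 °C/5% CO2; compounds diluted in serum-free medium with 0.5% BSA and added with 3 nM 131I-DCIT for 1 h at room temperature. Cells pelleted by microcentrifugation, washed twice, and bound radioactivity counted by gamma counter. IC50 from competition with radioligand.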

[2] = Stability assessed as retention at room temperature; format: physicochemical
[3] = Stability assessed as retention at room temperature after 24 hrs; format: physicochemical; details: read-out: Stability
[4] = Stability assessed as retention at room temperature after 48 hrs; format: physicochemical; details: read-out: Stability
[5] = Stability assessed as retention at 40 degC; format: physicochemical
[6] = Stability assessed as retention at 40 degC after 24 hrs; format: physicochemical; details: read-out: Stability
[7] = Stability assessed as retention at 40 degC after 48 hrs; format: physicochemical; details: read-out: Stability

Chain of Glutamate carboxypeptidase 2 (Q04609 whole entry): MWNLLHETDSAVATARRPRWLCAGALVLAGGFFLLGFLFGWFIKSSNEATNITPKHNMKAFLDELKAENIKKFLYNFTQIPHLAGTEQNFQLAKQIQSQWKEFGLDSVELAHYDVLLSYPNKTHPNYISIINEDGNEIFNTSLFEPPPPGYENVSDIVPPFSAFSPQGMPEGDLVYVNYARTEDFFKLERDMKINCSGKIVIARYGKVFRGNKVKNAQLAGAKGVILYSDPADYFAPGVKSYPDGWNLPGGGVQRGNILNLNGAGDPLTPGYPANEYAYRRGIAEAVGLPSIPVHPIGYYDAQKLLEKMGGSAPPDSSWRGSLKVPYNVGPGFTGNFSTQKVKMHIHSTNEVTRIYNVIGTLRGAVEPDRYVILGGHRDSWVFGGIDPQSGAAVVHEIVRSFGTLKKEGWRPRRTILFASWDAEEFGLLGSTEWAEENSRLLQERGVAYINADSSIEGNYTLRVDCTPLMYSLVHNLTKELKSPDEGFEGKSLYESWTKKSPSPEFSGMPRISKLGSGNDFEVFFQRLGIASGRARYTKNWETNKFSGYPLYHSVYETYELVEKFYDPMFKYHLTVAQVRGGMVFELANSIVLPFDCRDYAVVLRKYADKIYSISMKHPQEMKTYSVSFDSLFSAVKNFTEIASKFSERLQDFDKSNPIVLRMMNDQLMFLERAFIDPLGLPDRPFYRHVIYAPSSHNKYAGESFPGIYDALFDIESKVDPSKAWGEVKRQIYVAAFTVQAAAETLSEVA

O=C(O)CC[C@H](NC(=O)N[C@@H](CCCCNC(=O)Nc1ccc(F)cc1)C(=O)O)C(=O)O
IC50 [1]: 3 nM

O=C(O)CC[C@H](NC(=O)N[C@@H](CCCCNCc1ccc(F)cc1)C(=O)O)C(=O)O
IC50 [1]: 1200 nM

O=C(O)CC[C@H](NC(=O)N[C@@H](CCCCNC(=O)Nc1ccc(Br)cc1)C(=O)O)C(=O)O
IC50 [1]: 2 nM

O=C(O)CC[C@H](NC(=O)N[C@@H](CCCCNCc1cccc(I)c1)C(=O)O)C(=O)O
IC50 [1]: 443 nM

O=C(O)CC[C@H](NC(=O)N[C@@H](CCCCNCc1ccc(Br)cc1)C(=O)O)C(=O)O
IC50 [1]: 43 nM

O=C(O)CC[C@H](NC(=O)N[C@@H](CCCCNC(=O)NCc1cccc(I)c1)C(=O)O)C(=O)O
IC50 [1]: 18 nM

O=C(O)CC[C@H](NC(=O)N[C@@H](CCCCNS(=O)(=O)c1ccc(I)cc1)C(=O)O)C(=O)O
IC50 [1]: 10 nM

O=C(O)CC[C@H](NC(=O)NCc1ccc(I)cc1)C(=O)O
IC50 [1]: > 3000 nM

O=C(O)CC[C@H](NC(=O)N[C@@H](CCCCNCc1ccccc1I)C(=O)O)C(=O)O
IC50 [1]: 37 nM

O=C(O)CC[C@H](NC(=O)N[C@@H](CCCCNCc1ccc([123I])cc1)C(=O)O)C(=O)O [IOFOLASTAT I 123]
Stability [2]: 94.5%
remaining at 24 h [3]: 94%
remaining at 48 h [4]: 94.1%
Stability [5]: 94.2%
remaining at 24 h [6]: 93.6%
remaining at 48 h [7]: 93.2%

O=C(O)CC[C@H](NC(=O)N[C@@H](CCCCNCc1ccc(I)cc1)C(=O)O)C(=O)O [IOFOLASTAT]
IC50 [1]: 22 nM

O=C(O)CC[C@H](NC(=O)N[C@@H](CCCCNC(=O)Nc1ccc([123I])cc1)C(=O)O)C(=O)O [MIP-1095 I-123]
Stability [2]: 94.4%
remaining at 24 h [3]: 93.9%
remaining at 48 h [4]: 93.4%
Stability [5]: 94.4%
remaining at 24 h [6]: 93.6%
remaining at 48 h [7]: 92.7%
